Assay results: ChEMBL document CHEMBL1275253, “Human antimicrobial peptide LL-37 induces MefE/Mel-mediated macrolide resistance in Streptococcus pneumoniae” (2010)
Values after ≈ are worked out from the molar mass of the structure shown.

What was measured:
Type in all cases: functional
Streptococcus pneumoniae [1] = test: Antimicrobial activity against wild-type Streptococcus pneumoniae GA17457 expressing PmefE-lacZ gene induced by pretreatment with 1 ug/ml of compound for 1 hr by microdilution method
In short: (§1)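 Cultures grown to OD600 0.4, split and pre-exposed 1 h to 1 μg/ml erythromycin. Final 2 × 10^5 bacteria/ml in 5-fold-diluted TH with 0.5% yeast extract, added to serial dilutions. After 1 h at 37°C, plated on blood agar. […] At least three independent experiments; one representative shown.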

Streptococcus pneumoniae [2] = test: Antimicrobial activity against mega::aad9-positive Streptococcus pneumoniae XZ8006 expressing PmefE-lacZ gene induced by pretreatment with 50 ug/ml of LL-37 peptide for 1 hr by microdilution method
In short: (§2)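 Cultures grown to OD600 0.4, then split and pre-exposed 1 h to subinhibitory LL-37: 200 μg/ml for GA17457 and XZ7042, 50 for XZ8006 and XZ8009, 100 for XZ8004. Cells then at a final 2 × 10^5/ml in 5-fold-diluted TH with 0.5% yeast extract, added to serial dilutions. […] At least three independent experiments.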

Streptococcus pneumoniae [3] = test: Antimicrobial activity against mefE-mel::aph3-positive Streptococcus pneumoniae XZ8009 expressing PmefE-lacZ gene induced by pretreatment with 50 ug/ml of LL-37 peptide for 1 hr by microdilution method; in short: as §2
Streptococcus pneumoniae [4] = test: Antimicrobial activity against mega::aad9-positive Streptococcus pneumoniae XZ8004 expressing PmefE-lacZ gene induced by pretreatment with 100 ug/ml of LL-37 peptide for 1 hr by microdilution method; in short: as §2
Streptococcus pneumoniae [5] = test: Antimicrobial activity against wild-type Streptococcus pneumoniae GA17457 by microdilution method
In short: (§3)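 Broth microdilution adapted for cationic antimicrobial peptides. Cultures grown to OD600 0.4 without inducer. Bacteria at a final 2 × 10^5/ml in 5-fold-diluted TH medium with 0.5% yeast extract, added to serial dilutions of test agent. After 1 h at 37°C, samples plated on blood agar and incubated 16 h at 37°C with 5% CO2. MIC and MBC read. At least three independent experiments; one representative shown.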

Streptococcus pneumoniae [6] = test: Antimicrobial activity against mefE-mel::aph3-positive Streptococcus pneumoniae XZ8009 by microdilution method; in short: as §3
Streptococcus pneumoniae [7] = test: Antimicrobial activity against Streptococcus pneumoniae XZ7042 expressing PmefE-lacZ gene induced by pretreatment with 200 ug/ml of LL-37 peptide for 1 hr by microdilution method; in short: as §2
Streptococcus pneumoniae [8] = test: Antimicrobial activity against mega::aad9-positive Streptococcus pneumoniae XZ8006 by microdilution method; in short: as §3
Streptococcus pneumoniae [9] = test: Antimicrobial activity against wild-type Streptococcus pneumoniae GA17457 expressing PmefE-lacZ gene induced by pretreatment with 200 ug/ml of LL-37 peptide for 1 hr by microdilution method; in short: as §2
Streptococcus pneumoniae [10] = test: Antimicrobial activity against mega::aad9-positive Streptococcus pneumoniae XZ8004 by microdilution method; in short: as §3
Streptococcus pneumoniae [11] = test: Antimicrobial activity against Streptococcus pneumoniae XZ7042 by microdilution method; in short: as §3
Streptococcus pneumoniae [12] = test: Antimicrobial activity against Streptococcus pneumoniae XZ7042 expressing PmefE-lacZ gene induced by pretreatment with 1 ug/ml of compound for 1 hr by microdilution method
In short: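 Reporter: PmefE-lacZ integrated at bga in clinical isolate GA17457 (serotype 19A). Cultures grown to OD600 0.4, split, and grown 1 h with or without a subinhibitory 1 μg/ml inducer. […] Representative of ≥3 experiments.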

Streptococcus pneumoniae [13] = test: Antimicrobial activity against Streptococcus pneumoniae XZ7042 expressing PmefE-lacZ gene induced by pretreatment with 200 ug/ml of compound for 1 hr by microdilution method; in short: as §2
Streptococcus pneumoniae [14] = test: Antimicrobial activity against mega::aad9-positive Streptococcus pneumoniae XZ8004 by Etest method
Streptococcus pneumoniae [15] = test: Antimicrobial activity against wild-type Streptococcus pneumoniae GA17457 by Etest method
Streptococcus pneumoniae [16] = test: Antimicrobial activity against mega::aad9-positive Streptococcus pneumoniae XZ8006 expressing PmefE-lacZ gene induced by pretreatment with 50 ug/ml of compound for 1 hr by microdilution method; in short: as §2
Streptococcus pneumoniae [17] = test: Antimicrobial activity against wild-type Streptococcus pneumoniae GA17457 expressing PmefE-lacZ gene induced by pretreatment with 1 ug/ml of erythromycin for 1 hr by microdilution method; in short: as §1
Streptococcus pneumoniae [18] = test: Antimicrobial activity against mega::aad9-positive Streptococcus pneumoniae XZ8004 expressing PmefE-lacZ gene induced by pretreatment with 100 ug/ml of compound for 1 hr by microdilution method; in short: as §2
Streptococcus pneumoniae [19] = test: Antimicrobial activity against wild-type Streptococcus pneumoniae GA17457 expressing PmefE-lacZ gene induced by pretreatment with 200 ug/ml of compound for 1 hr by microdilution method; in short: as §2
Streptococcus pneumoniae [20] = test: Antimicrobial activity against mefE-mel::aph3-positive Streptococcus pneumoniae XZ8009 by Etest method
Streptococcus pneumoniae [21] = test: Antimicrobial activity against Streptococcus pneumoniae XZ7042 by Etest method
Streptococcus pneumoniae [22] = test: Antimicrobial activity against mega::aad9-positive Streptococcus pneumoniae XZ8006 by Etest method
Streptococcus pneumoniae [23] = test: Antimicrobial activity against Streptococcus pneumoniae XZ7042 expressing PmefE-lacZ gene induced by pretreatment with 1 ug/ml of erythromycin for 1 hr by microdilution method; in short: as §1
Streptococcus pneumoniae [24] = test: Antimicrobial activity against mefE-mel::aph3-positive Streptococcus pneumoniae XZ8009 expressing PmefE-lacZ gene induced by pretreatment with 50 ug/ml of compound for 1 hr by microdilution method; in short: as §2

## CC[C@H]1OC(=O)[C@H](C)[C@@H](O[C@H]2C[C@@](C)(OC)[C@@H](O)[C@H](C)O2)[C@H](C)[C@@H](O[C@@H]2O[C@H](C)C[C@H](N(C)C)[C@H]2O)[C@](C)(O)C[C@@H](C)C(=O)[C@H](C)[C@@H](O)[C@]1(C)O [ERYTHROMYCIN]
Streptococcus pneumoniae [1]
  MBC: > 64 µg/mL
  MIC: 8 µg/mL (≈ 10.9 µM)
Streptococcus pneumoniae [2]
  MBC: 4 µg/mL (≈ 5.45 µM)
  MIC: 0.5 µg/mL (≈ 0.681 µM)
Streptococcus pneumoniae [3]
  MBC: 2 µg/mL (≈ 2.73 µM)
  MIC: 0.125 µg/mL (≈ 0.17 µM)
Streptococcus pneumoniae [4]
  MBC: 4 µg/mL (≈ 5.45 µM)
  MIC: 0.5 µg/mL (≈ 0.681 µM)
Streptococcus pneumoniae [5]
  MBC: 16 µg/mL (≈ 21.8 µM)
  MIC: 2 µg/mL (≈ 2.73 µM)
Streptococcus pneumoniae [6]
  MBC: 4 µg/mL (≈ 5.45 µM)
  MIC: 0.5 µg/mL (≈ 0.681 µM)
Streptococcus pneumoniae [7]
  MBC: 32 µg/mL (≈ 43.6 µM)
  MIC: 16 µg/mL (≈ 21.8 µM)
Streptococcus pneumoniae [8]
  MBC: 4 µg/mL (≈ 5.45 µM)
  MIC: 0.5 µg/mL (≈ 0.681 µM)
Streptococcus pneumoniae [9]
  MBC: 32 µg/mL (≈ 43.6 µM)
  MIC: 8 µg/mL (≈ 10.9 µM)
Streptococcus pneumoniae [10]
  MBC: 4 µg/mL (≈ 5.45 µM)
  MIC: 0.25 µg/mL (≈ 0.341 µM)
Streptococcus pneumoniae [11]
  MBC: 8 µg/mL (≈ 10.9 µM)
  MIC: 1 µg/mL (≈ 1.36 µM)
Streptococcus pneumoniae [12]
  MBC: > 64 µg/mL
  MIC: 4 µg/mL (≈ 5.45 µM)

## CC[C@H](C)[C@H](NC(=O)[C@H](CCCCN)NC(=O)[C@H](CCC(=O)O)NC(=O)[C@H](CCCCN)NC(=O)[C@H](CO)NC(=O)[C@H](CCCCN)NC(=O)[C@H](CCCNC(=N)N)NC(=O)[C@H](Cc1ccccc1)NC(=O)[C@H](Cc1ccccc1)NC(=O)[C@H](CC(=O)O)NC(=O)CNC(=O)[C@H](CC(C)C)NC(=O)[C@@H](N)CC(C)C)C(=O)NCC(=O)N[C@@H](CCCCN)C(=O)N[C@@H](CCC(=O)O)C(=O)N[C@@H](Cc1ccccc1)C(=O)N[C@@H](CCCCN)C(=O)N[C@@H](CCCNC(=N)N)C(=O)N[C@H](C(=O)N[C@H](C(=O)N[C@@H](CCC(N)=O)C(=O)N[C@@H](CCCNC(=N)N)C(=O)N[C@H](C(=O)N[C@@H](CCCCN)C(=O)N[C@@H](CC(=O)O)C(=O)N[C@@H](Cc1ccccc1)C(=O)N[C@@H](CC(C)C)C(=O)N[C@@H](CCCNC(=N)N)C(=O)N[C@@H](CC(N)=O)C(=O)N[C@@H](CC(C)C)C(=O)N[C@H](C(=O)N1CCC[C@H]1C(=O)N[C@@H](CCCNC(=N)N)C(=O)N[C@H](C(=O)N[C@@H](CCC(=O)O)C(=O)N[C@@H](CO)C(=O)O)[C@@H](C)O)C(C)C)[C@@H](C)CC)C(C)C)[C@@H](C)CC [CATHELICIDIN]
Streptococcus pneumoniae [13]
  MBC: > 2000 µg/mL
  MIC: 2000 µg/mL (≈ 445 µM)
Streptococcus pneumoniae [14]
  MIC: 0.125 µg/mL (≈ 0.0278 µM)
Streptococcus pneumoniae [15]
  MIC: 12 µg/mL (≈ 2.67 µM)
Streptococcus pneumoniae [16]
  MBC: 250 µg/mL (≈ 55.6 µM)
  MIC: 125 µg/mL (≈ 27.8 µM)
Streptococcus pneumoniae [17]
  MBC: > 2000 µg/mL
  MIC: 2000 µg/mL
Streptococcus pneumoniae [5]
  MBC: 1000 µg/mL (≈ 223 µM)
  MIC: 500 µg/mL (≈ 111 µM)
Streptococcus pneumoniae [6]
  MBC: 250 µg/mL (≈ 55.6 µM)
  MIC: 125 µg/mL (≈ 27.8 µM)
Streptococcus pneumoniae [18]
  MBC: 250 µg/mL (≈ 55.6 µM)
  MIC: 125 µg/mL (≈ 27.8 µM)
Streptococcus pneumoniae [19]
  MBC: > 2000 µg/mL
  MIC: 2000 µg/mL (≈ 445 µM)
Streptococcus pneumoniae [20]
  MIC: 0.125 µg/mL (≈ 0.0278 µM)
Streptococcus pneumoniae [21]
  MIC: 12 µg/mL (≈ 2.67 µM)
Streptococcus pneumoniae [22]
  MIC: 0.125 µg/mL (≈ 0.0278 µM)
Streptococcus pneumoniae [8]
  MBC: 250 µg/mL (≈ 55.6 µM)
  MIC: 125 µg/mL (≈ 27.8 µM)
Streptococcus pneumoniae [23]
  MBC: > 2000 µg/mL
  MIC: 2000 µg/mL
Streptococcus pneumoniae [10]
  MBC: 500 µg/mL (≈ 111 µM)
  MIC: 250 µg/mL (≈ 55.6 µM)
Streptococcus pneumoniae [11]
  MBC: 1000 µg/mL (≈ 223 µM)
  MIC: 500 µg/mL (≈ 111 µM)
Streptococcus pneumoniae [24]
  MBC: 250 µg/mL (≈ 55.6 µM)
  MIC: 64 µg/mL (≈ 14.2 µM)
